Data as given in ChEMBL document CHEMBL1148738, “Design, synthesis, and in vitro evaluation of carbamate derivatives of 2-benzoxazolyl- and 2-benzothiazolyl-(3-hydroxyphenyl)-methanones as novel fatty acid amide hydrolase inhibitors” (J Med Chem, 2007).
Calls of active or inactive are those of the source. No cut-off for these calls is given here.

What was measured:
[1] = biological target: T1, Fatty-acid amide hydrolase 1 (Rattus norvegicus, UniProt P97612); assay: Inhibition of FAAH activity in Wistar rat brain
T1 sequence (P97612 whole entry): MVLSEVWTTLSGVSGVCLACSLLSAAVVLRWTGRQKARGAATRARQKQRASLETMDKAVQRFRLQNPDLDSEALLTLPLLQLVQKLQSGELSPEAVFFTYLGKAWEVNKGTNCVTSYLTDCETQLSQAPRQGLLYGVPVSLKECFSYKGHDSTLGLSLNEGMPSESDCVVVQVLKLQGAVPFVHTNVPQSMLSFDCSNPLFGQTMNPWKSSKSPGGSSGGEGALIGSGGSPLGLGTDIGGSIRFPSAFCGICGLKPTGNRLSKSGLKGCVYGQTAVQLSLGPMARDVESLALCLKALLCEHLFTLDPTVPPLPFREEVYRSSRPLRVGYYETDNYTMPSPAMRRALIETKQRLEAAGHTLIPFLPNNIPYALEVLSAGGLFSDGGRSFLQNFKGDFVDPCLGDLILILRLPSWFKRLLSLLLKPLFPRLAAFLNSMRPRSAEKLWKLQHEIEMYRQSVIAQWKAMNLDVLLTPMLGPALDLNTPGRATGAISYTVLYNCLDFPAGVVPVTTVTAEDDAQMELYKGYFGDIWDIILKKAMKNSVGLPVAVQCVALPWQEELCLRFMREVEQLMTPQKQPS
Method in brief: (§1)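 Enzyme source: supernatant (10 000 g, 20 min, 4 °C) of whole-brain-minus-cerebellum homogenate from 8-week-old male Wistar rats in 0.1 M potassium phosphate pH 7.4. Compound (in DMSO, final max 5%) preincubated 10 min with 18 µg protein. Substrate: [ethanolamine 1-³H]arachidonoylethanolamide, with 0.5% fatty-acid-free BSA, 10 min at 37 °C. Stopped with ethyl acetate. Aqueous [³H]ethanolamine counted by liquid scintillation.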

Rattus norvegicus [2] = organism: Rattus norvegicus; assay: Inhibition of MAGL in Wistar rat cerebellar membrane assessed as remaining enzyme activity at 100 uM; values are per cent of control; conditions: Cerebellum
[3] = Inhibition of MAGL in Wistar rat cerebellar membrane; type: cell membranes, Cerebellum
Method in brief: (§2)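 Cerebellar membranes from 4-week-old male Wistar rats. Preincubation 30 min at 25 °C: 10 µg protein, 44 mM Tris-HCl pH 7.4, 0.9 mM EDTA, 0.5% BSA, 1.25% DMSO. Incubation 90 min at 25 °C: 5 µg protein, 54 mM Tris-HCl, 1.1 mM EDTA, 100 mM NaCl, 5 mM MgCl2, 0.5% BSA, 50 µM 2-AG. Samples at 0 and 90 min stopped with acidified acetonitrile (pH 3.0). 2-AG and arachidonic acid quantified by HPLC-UV at 211 nm from peak areas.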

Rattus norvegicus [4] = organism: Rattus norvegicus; assay: Inhibition of MAGL in Wistar rat cerebellar membrane at 100 uM; type: cell membranes; conditions: Cerebellum; method in brief: as §2
[5] = biological target: T2, Fatty-acid amide hydrolase 1 (Rattus norvegicus) (UniProt P97612); assay: Inhibition of FAAH activity in Wistar rat brain assessed as remaining enzyme activity at 10 uM; values are per cent of control
T2 sequence (whole entry): T1 sequence (P97612 whole entry)

Rattus norvegicus [6] = organism: Rattus norvegicus; assay: Inhibition of MAGL in Wistar rat cerebellar membrane assessed as remaining enzyme activity at 1 mM; values are per cent of control; conditions: Cerebellum
[7] = biological target: T2, Fatty-acid amide hydrolase 1 (Rattus norvegicus); assay: Inhibition of FAAH activity in Wistar rat brain at 10 uM; method in brief: as §1

Compound	IC50 [1] [µM]	residual activity (Rattus norvegicus [2]) [%]	other results
O=C(NCc1ccccc1)Oc1cccc(C(=O)c2nc3ccccc3o2)c1	0.152	57	
O=C(NC1CCCC1)Oc1ccc(C(=O)c2nc3ccccc3o2)cc1	0.288		IC50 [3]: 14 µM
O=C(NC1CCCCC1)Oc1cccc(C(=O)c2nc3ccccc3s2)c1	0.056	79	
CCCNC(=O)Oc1cccc(C(=O)c2nc3ccccc3s2)c1	0.143	70	
O=C(Nc1cccc(C(=O)c2nc3ccccc3o2)c1)OC1CCCC1			Activity (Rattus norvegicus [4]): inactive; residual activity [5]: 95%
CCCCNC(=O)Oc1cccc(C(=O)c2nc3ccccc3o2)c1	0.054	59	
Cc1ccccc1CNC(=O)Oc1ccc(C(=O)c2nc3ccccc3o2)cc1	0.137		IC50 [3]: 25 µM; residual activity (Rattus norvegicus [6]): 11%
O=C(c1cccc(OCc2ccccc2)c1)c1nc2ccccc2o1			Activity [7]: inactive; Activity (Rattus norvegicus [4]): inactive
O=C(c1cccc(NC(=O)C2CCCC2)c1)c1nc2ccccc2o1			Activity (Rattus norvegicus [4]): inactive; residual activity [5]: 95%
O=C(NC1CCCC1)Oc1cccc(C(=O)c2nc3ccccc3s2)c1	0.047	71	
CCNC(=O)Oc1cccc(C(=O)c2nc3ccccc3s2)c1	0.238	80	
CCCNC(=O)Oc1cccc(C(=O)c2nc3ccccc3o2)c1	0.109	57	
O=C(NC1CCCCC1)Oc1cccc(C(=O)c2nc3ccccc3o2)c1	0.047	83	
O=C(c1cccc(OCc2ccccc2)c1)c1nc2ccccc2s1			Activity [7]: inactive; inhibition (Rattus norvegicus [4]): inactive
CCNC(=O)Oc1cccc(C(=O)c2nc3ccccc3o2)c1	0.379	75	
O=C(c1cccc(OC(=O)C2CCCC2)c1)c1nc2ccccc2o1			Activity (Rattus norvegicus [4]): inactive; residual activity [5]: 88%
O=C(Nc1cccc(C(=O)c2nc3ccccc3o2)c1)NC1CCCC1			Activity (Rattus norvegicus [4]): inactive; residual activity [5]: 94%
CCCCNC(=O)Oc1cccc(C(=O)c2nc3ccccc3s2)c1	0.103	76	
O=C(NC1CCCC1)Oc1cccc(C(=O)c2nc3ccccc3o2)c1	0.028	54	
Cc1cccc(CNC(=O)Oc2cccc(C(=O)c3nc4ccccc4s3)c2)c1	0.038		IC50 [3]: 23 µM; residual activity (Rattus norvegicus [6]): 11%
O=C(NCc1ccccc1)Oc1cccc(C(=O)c2nc3ccccc3s2)c1	0.121	75	
Cc1cccc(CNC(=O)Oc2cccc(C(=O)c3nc4ccccc4o3)c2)c1	0.032		IC50 [3]: 16 µM; residual activity (Rattus norvegicus [6]): 11%
